Measurements as given in ChEMBL document CHEMBL5620421, “2,6-Disubstituted 7-(naphthalen-2-ylmethyl)-7H-purines as a new class of potent antitubercular agents inhibiting DprE1” (Eur J Med Chem, 2023).
Activity calls are given as the source filed them. The calls are words filed in the database; no cut-off is given here.

Columns and labels:
Pseudomonas aeruginosa = experiment: Antibacterial activity against multidrug-resistant Pseudomonas aeruginosa A1245 assessed as inhibition of bacterial growth at 125 uM incubated for 24 to 48 hrs by microdilution broth method; type: functional, organism-based; settings: time 24-48 hrs
[1] = test system: Mycobacterium tuberculosis; experiment: Antitubercular activity against Mycobacterium tuberculosis CNCTC My 331/88 (H37Rv) infected in MONO-MAC-6 cells assessed as reduction in colony forming unit growth at 25 uM measured after 48 hrs of incubation by MTT based ELISA relative to control; type: functional; design: scale not given: the % may be the effect or the level left
Staphylococcus aureus = experiment: Antibacterial activity against Staphylococcus aureus C1947 assessed as inhibition of bacterial growth at 125 uM incubated for 24 to 48 hrs by microdilution broth method; type: functional, organism-based; settings: time 24-48 hrs
[2] = test system: Mycobacterium tuberculosis; experiment: Antitubercular activity against Mycobacterium tuberculosis CNCTC My 331/88 (H37Rv) infected in MONO-MAC-6 cells assessed as inhibition of bacterial growth measured after 48 hrs of incubation by MTT based ELISA; type: functional, organism-based; settings: MONO-MAC-6, 48 h
Summary of the method: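 MonoMac6 cells in RPMI-1640 with 10% FBS, 2 mM glutamine and gentamicin, seeded at 6.5 × 10³ cells/well the day before. Treated 48 h at 2.56 × 10⁻³–250 μM in incomplete medium with 1% DMSO. Read by MTT (3.5 h), formazan in DMSO, absorbance at 540/620 nm. IC50 from dose-response curves.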

| Compound | Activity (Pseudomonas aeruginosa) | Activity [1] | Activity (Staphylococcus aureus) | IC50 [2] [µM] |
| --- | --- | --- | --- | --- |
| CCNc1nc(N2CCOCC2)nc2ncn(Cc3ccc4ccccc4c3)c12 | inactive | >=80% | inactive | 57 |
| Nc1nc(N2CCOCC2)nc2ncn(Cc3ccc4ccccc4c3)c12 | inactive | – | inactive | – |
| CCOc1nc(N2CCOCC2)nc2ncn(Cc3ccc4ccccc4c3)c12 | inactive | – | inactive | – |
